Calb FLC = C. albicans growth inhibition with fluconazole, primary screen, CaCi-2 strain, Alamar Blue fluorescence; C. albicans CaCi-2 (fluconazole-resistant clinical isolate) + fluconazole, 48 h; growth inhibition, % (no concentration beside the values); 300,000 compounds, 0.57% hits; AID 1979, 2009;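 active means growth inhibition above about 58% in most replicates, limit read from the data, passing the limit was not always enough; inconclusive means exactly half the replicates above a set limit; inactive means most replicates below a set limit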;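 further: all wells also contain fluconazole at 8 µg/ml as a sub-toxic cotreatment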
PolyA inhibitor = polyadenylation inhibitors in yeast reporter cells, primary screen, luminescence, S. cerevisiae; AID 1875, 2009; 300,000 compounds, 0.02% hits; activity score, % at 12 µM; S. cerevisiae SKY197-pL101 polyadenylation reporter, beta-gal luminescence; efflux-impaired pdr1/pdr3 knockout yeast; score 100 = 6 SD above DMSO;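 active means lowest replicate activity score at least 50, where 100 means six control SD above control mean; inconclusive means lowest score under 50 but half or more replicates reach 50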;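 further: yeast exposed to compound for 9 h at 30 °C; higher score means more reporter readthrough which indicates perturbed polyadenylation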
T cruzi inh = inhibitors of intracellular T. cruzi growth, primary screen, luminescence, NIH3T3 host cells | AID 1885, 2009 | T. cruzi beta-gal in NIH3T3, 90 h | 300,000 compounds, 1.4% hits | inhibition, % (concentration not given with the values);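 active means mean inhibition across valid replicates above about 55%, limit read from the data; inconclusive means mean below that limit but half or more replicates reach it; inactive means mean below it, under half of replicates reach it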;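 further: signal also drops with host cell toxicity which is not excluded here; higher percent means less beta-gal luminescence so fewer parasites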
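Assay system: NIH/3T3 host cells with β-galactosidase reporter T. cruzi; input: 5,000 host fibroblasts per well; compound: single 50 nL compound addition per well in DMSO; timing: ≥90 h infection period, 3 h prior cell attachment; measured by: GalScreen β-gal luminescence, detergent lysis, 60 min; evaluation: percent inhibition of parasite-derived β-gal signal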
L major viab = Leishmania major promastigote growth inhibition, primary screen. Leishmania major promastigotes, resazurin fluorescence viability. inhibition, % at 10 µM. 200,000 compounds, 9% hits; in the data active means inhibition above about 50%;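 further: promastigotes grown with compound for 44 hours at 28 °C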
NLRP3 yeast inh = NALP3 inflammasome inhibitors in reconstituted yeast, primary screen, luminescence, uHTS; Yeast reconstituted NLRP3/ASC/caspase-1, beta-gal luminescence, 24 h; AID 2825, 2010; inhibition, % at 10 µM; 330,000 compounds, 0.39% hits;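 active means inhibition of 50% or more; inactive means inhibition below 50%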
NALP1 yeast inh = NALP1 inflammasome inhibitors in reconstituted yeast, colorimetric, S. cerevisiae, triplicate retest | S. cerevisiae NALP1/ASC/caspase-1 growth, X-gal OD620, 72 h | inhibition, % at 10 µM | 280,000 compounds, 0.61% hits; in the data active means inhibition mostly above about 24%, no sharp cut-off; inactive means mostly below about 32%
Of the large screens only hits and unclear results are named; the others gave an inactive call. This excerpt belongs to a sample that is enriched for hits.

O=C(c1ccccc1NS(=O)(=O)c1cccc(C(F)(F)F)c1)N1CCc2ccccc21	L major viab 66
CN1CCN(Cc2ccc(-c3ccc(Cl)cc3)o2)CC1	L major viab 93.7 (no result: PolyA inhibitor)
O=C(CCN1CCN(c2ccccc2)CC1)N/N=C/c1ccccc1O	L major viab 98.1
O=C(NCc1ccccc1)C1=C[C@@H](c2ccc(Br)cc2)C[C@@H](OCc2ccc(CO)cc2)O1	L major viab 55
CCOc1ccc(C(C)=O)cc1CSc1nnc(-c2cccs2)n1CC1CCCO1 (configuration not stated)	none
CCCCCCn1c(-c2ccco2)nc2oc3cc(OC)ccc3c(=O)c2c1=O	L major viab 52 (no result: NALP1 yeast inh)
COc1ccc(COC(=O)C2CC(=O)N(Cc3ccccc3)C2)cc1 (configuration not stated)	none (no result: Calb FLC, PolyA inhibitor, T cruzi inh, L major viab, NALP1 yeast inh)
CCN(CC)S(=O)(=O)c1cc(OC)ccc1N=Nc1ccc(O)c2ncccc12	Calb FLC 86 (no result: L major viab)
OC(CN1CCN(Cc2ccc3c(c2)OCO3)CC1)c1c[nH]c2ccccc12 (configuration not stated)	L major viab 91
CCNC(=S)NNC(=O)c1nn(C)c(C)c1Cl	Calb FLC 119
COc1cc2cc(CN(CCc3ccccc3C)C(=S)NCCCN(C)C)c(=O)[nH]c2cc1OC	L major viab 78
OC(COc1ccc2cc(Br)ccc2c1)Cn1ccnc1 (configuration not stated)	T cruzi inh 58 (no result: L major viab)
CCc1cc(=O)oc2c3c(cc(OCC(=O)NCCCCCC(=O)O)c12)OC(C)(C)CC3	none (no result: L major viab)
COc1ccc(C[C@H]2CN3C(=NC[C@H]3C)N2CCNC(=O)c2ccc(C)c(Br)c2)cc1	L major viab 53
CN(Cc1ccccc1F)c1ccc(S(=O)(=O)N2CCCC2)cn1	L major viab 98
COc1ccc(C(C[N+](=O)[O-])c2c(-c3ccccc3)cc3ccccn23)c(OC)c1 (configuration not stated)	L major viab 100
Cc1cc(=O)[nH]c(N=N/C(=N/Nc2ccccc2C)c2ccccc2)n1	L major viab 98
C[C@@]12C(=O)Nc3cc(Cl)ccc3C(=O)N1[C@H]1c3ccccc3OC[C@@H]1[C@@H]2c1ccccc1	none (no result: Calb FLC, PolyA inhibitor, T cruzi inh, L major viab, NALP1 yeast inh)
CCCCNC(=O)/C(C#N)=C/c1cccnc1	L major viab 93
COc1ccc(C=O)cc1OC1C=CCCC1 (configuration not stated)	none (no result: L major viab)
CCOc1ccc(NC(=O)c2ccccc2NS(=O)(=O)c2ccc(F)cc2)c([N+](=O)[O-])c1	L major viab 71
CCc1nnc(NC(=O)CSc2nnc(-c3ccc(O)cc3)n2C)s1	none
CCN(CC(=O)NC1CCS(=O)(=O)C1)S(=O)(=O)c1ccc2ccccc2c1 (configuration not stated)	none
Cc1cc(=O)[nH]c(N=N/C(=N/Nc2ccc(O)cc2)c2ccccc2)n1	L major viab 94
CN1C=CC=C/C1=C(\C#N)c1nc2ccccc2[nH]1	none
CC1CCC(NC(=O)CCn2ccc3cc(S(=O)(=O)N4CCCC4)ccc32)CC1 (configuration not stated)	none (no result: L major viab)
CCOc1ccc(/C=C(\C#N)C(=O)NCC2CCCO2)cc1OCC (configuration not stated)	L major viab 64.2
Cc1cc(C)n2nc(CNS(=O)(=O)c3ccc(F)c(C)c3)nc2n1	none (no result: L major viab)
Cc1ccc(-c2nc3c(=O)n(C)c4ccccc4c3o2)cc1	L major viab 62.6
CC(C)Oc1ccc(C(=O)CCN2CCCCC2)cc1	L major viab 90
Cc1cc(OCCn2ccnc2)cc(C(C)C)c1	L major viab 92
CC(=O)Nc1ccccc1-c1nc2ccccc2nc1OCC(=O)c1ccc(Cl)cc1	none
CC(C)NC(=O)CN1CCN(c2ncccn2)CC1	none
COc1ccc(C(=O)N/N=C/C(Br)=C/c2ccccc2)cc1	none
O=[N+]([O-])c1ccc(N/N=C2/CCCCC2c2ccccn2)cc1 (configuration not stated)	Calb FLC inconclusive, L major viab 97.6 (no result: NLRP3 yeast inh)
O=C(O)C(Cc1c[nH]c2ccccc12)NS(=O)(=O)c1ccc(Cl)c(C(F)(F)F)c1 (configuration not stated)	none (no result: L major viab)
COc1ccc(C(=O)Nc2ccc(S(=O)(=O)N3CCCCC3)cc2)cc1	none
C=CCN1C(=O)c2ccc(C(=O)N(C)CC(=O)Nc3ccc(Br)cc3C)cc2C1=O	none (no result: L major viab, NALP1 yeast inh)
N#CCCN(C(=O)CCl)c1cccc(Cl)c1	L major viab 51
O=C(NC(=S)Nc1nc(-c2cccc3ccccc23)cs1)c1cc2ccccc2o1	none
COc1ccc(S(=O)(=O)N2CCOCC2)cc1NC(=O)CN1CCC(Cc2ccccc2)CC1	L major viab 99
Cc1ccc(OCC(=O)N(Cc2ccccc2)C(C)C)c([N+](=O)[O-])n1	none (no result: NALP1 yeast inh)
NS(=O)(=O)c1ccc(NC(=O)Nc2ccc(Cl)cc2)cc1	none
C=CCN1C(=Nc2cccnc2)SCC1(O)c1ccc(C)cc1 (configuration not stated)	L major viab 61
S=C(NCCN1CCOCC1)Nc1cccc2ccccc12	L major viab 67
CC(Nc1nc(-c2ccccc2O)nc2ccccc12)c1ccccc1 (configuration not stated)	none (no result: L major viab)
Cc1cc(C(=O)N/N=C/c2cc(Br)cc(Br)c2OC(=O)c2cccc(F)c2)n[nH]1	T cruzi inh 65, L major viab 98
Cc1cccc2c1Sc1ccc(Cl)cc1CC2N1CCNCC1 (configuration not stated)	T cruzi inh 63 (no result: L major viab, NALP1 yeast inh)
CN(C)S(=O)(=O)c1cc(NC(=O)CN2CCNC(=O)C2)ccc1Cl	L major viab 60
O=C(CC1C(=O)NCCN1Cc1cccc(F)c1)NCCCCCN1CCOCC1 (configuration not stated)	none (no result: L major viab)
COc1cccc(NC(=O)CSc2nnc(NC(=O)c3ccco3)s2)c1	none (no result: L major viab)
Cc1cc2c(cc1S(=O)(=O)N(C)Cc1ccccc1)OCC(=O)N2	none (no result: L major viab)
O=C(Nc1cccc(NC(=O)c2ccco2)c1)c1ccc2c(c1)OCCO2	L major viab 51.3
COc1ccc(C(C)=O)cc1CN(c1ccccc1OC)S(=O)(=O)c1cccs1	none (no result: L major viab)
CCCOc1ccc(C(=O)N/N=C/c2ccc(-c3ccc(S(=O)(=O)Nc4ncccn4)cc3)o2)cc1	NALP1 yeast inh 43

Assay outcomes deposited in PubChem BioAssay by several laboratories.
